Assays:
[1] = tested on: WM-115; assay: Cytotoxicity against human WM115 cells after 46 hrs by MTT assay; format: functional, cell-based; details: WM-115, 46 h
Procedure, shortened: (§1)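 MTT read-out of survival in cells treated with test compound and compared with untreated control cells. IC50 is the concentration that lowers the surviving cell fraction to 50% of control. Values are means (μM) ± standard deviation from 3 experiments, each run in quintuple. Cancer-line IC50s were compared with normal-cell (HUVEC) IC50s by unpaired t-test.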

[2] = tested on: HL-60; assay: Cytotoxicity against human HL60 cells after 46 hrs by MTT assay; format: functional, cell-based; details: HL-60, 46 h; procedure, shortened: as §1
[3] = Lipophilicity, log P of the compound by HPLC analysis; format: physicochemical
[4] = tested on: NALM-6; assay: Cytotoxicity against human NALM6 cells after 46 hrs by MTT assay; format: functional, cell-based; details: NALM-6, 46 h; procedure, shortened: as §1
[5] = tested on: HUVEC; assay: Cytotoxicity against HUVEC after 46 hrs by MTT assay; format: cell-based; details: Homo sapiens; procedure, shortened: as §1

Row | logP [3] | SMILES | IC50 [1] [µM] | IC50 [2] [µM] | IC50 [4] [µM] | IC50 [5] [µM]
1 | 2.98 | O=C1/C(=C/c2ccncc2)C(c2ccccc2)Oc2ccccc21 (stereo unspecified) | 6.3 | 0.9 | 1.6 | 5.77
2 | 2.85 | O=C1/C(=C\c2ccncc2)C(c2ccccc2)Oc2ccccc21 (stereo unspecified) | 4.6 | 1.1 | 0.7 | 5.14
3 | 3.1 | O=C1/C(=C/c2ccc(O)cc2)COc2ccccc21 | 69 | 5.7 | 32.3 | –
4 | 3.07 | O=C1/C(=C/c2ccccc2)COc2ccccc21 | 53.7 | 5.4 | 6.2 | –
5 | 3.33 | O=c1c(Cc2ccc(O)cc2)coc2ccccc12 | 57.2 | 46.7 | 49.8 | –
6 | 3.9 | O=C1/C(=C\c2ccccc2)C(c2ccccc2)Oc2ccccc21 (stereo unspecified) | 52.6 | 27.3 | > 1000 | –
7 | 3.9 | O=C1/C(=C/c2ccccc2)C(c2ccccc2)Oc2ccccc21 (stereo unspecified) | 59.4 | 33.3 | 29.5 | –
8 | 3.45 | O=C1/C(=C\c2ccccc2)C(c2ccccc2)Oc2ccc(O)cc21 (stereo unspecified) | 9.1 | 7.3 | 58.8 | –
9 | 3.5 | O=C1/C(=C/c2ccccc2)C(c2ccccc2)Oc2ccc(O)cc21 (stereo unspecified) | 44.5 | 5.8 | 8.7 | –
10 | 4.39 | Cc1ccc(/C=C2\C(=O)c3ccccc3OC2c2ccccc2)cc1 (stereo unspecified) | 57 | 40.8 | > 1000 | –
11 | 4.36 | Cc1ccc(/C=C2/C(=O)c3ccccc3OC2c2ccccc2)cc1 (stereo unspecified) | 60.1 | 40.9 | 51.4 | –
12 | 4.53 | O=C1/C(=C\c2ccc(Cl)cc2)C(c2ccccc2)Oc2ccccc21 (stereo unspecified) | 27.4 | > 1000 | > 1000 | –
13 | 4.46 | O=C1/C(=C/c2ccc(Cl)cc2)C(c2ccccc2)Oc2ccccc21 (stereo unspecified) | 52 | 5.8 | 7.4 | –
14 | 4.71 | O=C1/C(=C\c2ccc(Br)cc2)C(c2ccccc2)Oc2ccccc21 (stereo unspecified) | 32.6 | > 1000 | > 1000 | 29.1
15 | 4.46 | O=C1/C(=C/c2ccc(Br)cc2)C(c2ccccc2)Oc2ccccc21 (stereo unspecified) | 25.9 | 5.7 | 6.9 | 7.23
16 | 2.89 | O=C1/C(=C\c2ccccc2)COc2ccccc21 | 13.5 | 6.7 | 5.5 | –
17 | 2.92 | O=C1/C(=C\c2ccc(O)cc2)COc2ccccc21 | 12.1 | 6.5 | 466 | –
18 | 3.93 | O=c1c(Cc2ccc([N+](=O)[O-])cc2)coc2ccccc12 | 6.1 | 2.4 | 5 | 5.4
19 | 3.58 | N#Cc1ccc(Cc2coc3ccccc3c2=O)cc1 | 6.3 | 3.8 | 4.8 | –
20 | 4.02 | O=c1c(Cc2ccc(F)cc2)coc2ccccc12 | 53.2 | 19.1 | 8.2 | –
21 | 3.31 | O=c1c(Cc2cccc(O)c2)coc2ccccc12 | 17.6 | 6.3 | 7.3 | –
22 | – | O=C1CCOc2ccccc21 [CHROMANONE] | > 1000 | 677 | 674 | –
23 | – | O=C1CC(c2ccccc2)Oc2ccccc21 (stereo unspecified) [FLAVANONE] | 71.2 | 51.1 | 57.6 | –
24 | – | O=C1C[C@@H](c2ccc(O)cc2)Oc2cc(O)cc(O)c21 [NARINGENIN] | 525 | 414 | 426 | –
25 | – | O=c1c(O)c(-c2ccc(O)c(O)c2)oc2cc(O)cc(O)c12 [QUERCETIN] | 178 | 58 | 77.1 | –

— ChEMBL document CHEMBL2401718, “Structure-cytotoxic activity relationship of 3-arylideneflavanone and chromanone (E,Z isomers) and 3-arylflavones” (Bioorg Med Chem Lett, 2013)
